Assay results reported in ChEMBL document CHEMBL1124879, “Inotropic "A" ring substituted sulmazole and isomazole analogues” (1990).

Key:
Cavia porcellus [1] = species: Cavia porcellus; assay: In vitro concentration required to give a 50% increase in basal contractile force in an isolated paced guinea pig papillary muscle preparation; format: functional, Muscle tissue
Outline: (§1)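 Isolated guinea pig papillary muscle, loaded at 500 mg, in Krebs-Henseleit with 2.5 mM Ca2+, gassed 95% O2-5% CO2, 34 °C. Paced with 1-ms rectangular pulses at 1.5 Hz, 20% above threshold voltage. Isometric tension recorded. Preparations not contracting uniformly after 60 min were rejected. pA50 is the -log concentration giving a 50% rise in basal force. Top concentrations tested were 0.2, 1 or 5 mM.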

Cavia porcellus [2] = species: Cavia porcellus; assay: In vitro concentration required to give a 50% increase in basal contractile force in an isolated paced guinea pig papillary muscle preparation at 5mM; i = 'inactive'; format: functional; conditions: Muscle tissue; outline: as §1
Canis familiaris [3] = species: Canis familiaris; assay: The effective dose to produce a maximum increase in dP/dt diastolic blood pressure and heart rate; format: functional, Canis lupus familiaris, Artery
Outline: (§2)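 Anesthetized open-chest beagle dogs, 8.5-13 kg, thiopentone induction, α-chloralose/pentobarbitone maintenance, single iv bolus at 0.1 mL/kg. Heart rate taken by tachograph. Doses (mg/kg iv) giving a 50% rise in dP/dt, a 30% fall in diastolic pressure and a 10% rise in heart rate were calculated from mean dose-response data.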

Canis familiaris [4] = assay: Maximum percentage increase in heart rate produced by the compound at a dose of 3 mg/kg; format: functional, Canis lupus familiaris
Outline: (§3)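 Beagle dogs of either sex, 8.5-13 kg, anesthetized and open-chest. Induction with thiopentone sodium 30 mg/kg iv, then maintenance with α-chloralose 15 mg/kg plus pentobarbitone 6 mg/kg via a femoral vein cannula. Single iv bolus at 0.1 mL/kg, with vehicle bolus in every animal. Body temperature held at 37-38 °C. Maximal % change recorded for dP/dt, diastolic blood pressure and heart rate.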

Canis familiaris [5] = species: Canis familiaris; assay: The effective dose was measured to produce the 10%increase in heart rate; format: functional, Canis lupus familiaris; outline: as §2
Canis familiaris [6] = species: Canis familiaris; assay: The effective dose to produce the 30%decrease in diastolic blood pressure; format: functional, Canis lupus familiaris, Artery; outline: as §2
Canis familiaris [7] = assay: Maximum percentage change in dP/dt, diastolic blood pressure and heart rate produced by the compound at a dose 3.0 mg/kg; format: functional, Canis lupus familiaris, Artery; outline: as §3
Canis familiaris [8] = assay: Maximum percentage decrease in diastolic blood pressure produced by the compound at a dose of 3.0 mg/kg; format: functional, Canis lupus familiaris, Artery; outline: as §3
Cavia porcellus [9] = species: Cavia porcellus; assay: In vitro concentration required to give a 50% increase in basal contractile force in an isolated paced guinea pig papillary muscle preparation at 1mM; i = 'inactive'; format: functional; conditions: Muscle tissue; outline: as §1
Canis familiaris [10] = species: Canis familiaris; assay: The effective dose to produce the 30%decrease in diastolic blood pressure.; format: functional, Canis lupus familiaris, Artery; outline: as §2
Canis familiaris [11] = assay: Maximum percentage change in dP/dt, diastolic blood pressure and heart rate produced by the compound at a dose of 3.0 mg/kg; format: functional, Canis lupus familiaris, Artery; outline: as §3
Canis familiaris [12] = species: Canis familiaris; assay: The effective dose was measured to produce the 10%increase in heart rate.; format: functional, Canis lupus familiaris; outline: as §2
Canis familiaris [13] = assay: Maximum percentage decrease in diastolic blood pressure produced by the compound at a dose 3 mg/kg; format: functional, Canis lupus familiaris, Artery; outline: as §3
Canis familiaris [14] = assay: Maximum percentage increase in heart rate produced by the compound at a dose 0.3 mg/kg; format: functional, Canis lupus familiaris; outline: as §3
Canis familiaris [15] = assay: Maximum percentage change in dP/dt, diastolic blood pressure and heart rate produced by the compound at a dose of a mg/kg; format: functional, Canis lupus familiaris, Artery; outline: as §3
Cavia porcellus [16] = species: Cavia porcellus; assay: In vitro concentration required to give a 50% increase in basal contractile force in an isolated paced guinea pig papillary muscle preparation at 0.2mM; i = 'inactive'; format: functional; conditions: Muscle tissue; outline: as §1
Canis familiaris [17] = assay: Maximum percentage change in dP/dt, diastolic blood pressure and heart rate produced by the compound at a dose 0.3 mg/kg; format: functional, Canis lupus familiaris, Artery; outline: as §3
Canis familiaris [18] = assay: Maximum percentage decrease in diastolic blood pressure produced by the compound at a dose 1 mg/kg; format: functional, Canis lupus familiaris, Artery; outline: as §3

**Q.** COc1cc2[nH]c(-c3ccc([S+](C)[O-])cc3OC)nc2cn1 (stereo not given) was tested. Which pA50 (Cavia porcellus [1]) did it give?
**A.** 3.76

**Q.** Which pA50 (Cavia porcellus [2]) does the source give for COc1ccc(-c2nc3c(N)cncc3[nH]2)c(OC)c1 here?
**A.** Weak inotropic effects

**Q.** Which pA50 (Cavia porcellus [1]) does the source give for COc1ccc(-c2nc3ccc[nH]c-3n2)c(OC)c1 here?
**A.** 5.08

**Q.** With COc1cc([S+](C)[O-])ccc1-c1nc2cc(O)c[nH]c-2n1 (stereo not given) as the compound, how does the pA50 (Cavia porcellus [1]) read?
**A.** 3.75

**Q.** What does the source list for COc1cc([S+](C)[O-])ccc1-c1nc2cccnc2[nH]1 (stereo not given) [SULMAZOLE]?
**A.** ED50 (Canis familiaris [3]): 0.8 mg/kg; Max increase (Canis familiaris [4]): 20%; ED10 HR (Canis familiaris [5]): 0.5 mg/kg; ED30 DBP (Canis familiaris [6]): 1 mg/kg; pA50 (Cavia porcellus [1]): 4.7; Max increase (Canis familiaris [7]): 73%; Max decrease (Canis familiaris [8]): 36%

**Q.** For COc1cc([S+](C)[O-])ccc1-c1nc2[nH]ccc(OC)c-2n1 (stereo not given), which pA50 (Cavia porcellus [1]) is on record?
**A.** 4.1

**Q.** Which pA50 (Cavia porcellus [9]) does the source give for COc1ccc(-c2nc3cc(C(C)=O)c[nH]c-3n2)c(OC)c1 here?
**A.** Weak inotropic effects

**Q.** For COc1ccc(-c2nc3cc[nH]cc-3n2)c(OC)c1, which pA50 (Cavia porcellus [1]) is on record?
**A.** 4.01

**Q.** Which results are given for COc1cc([S+](C)[O-])ccc1-c1nc2cc(N)c[nH]c-2n1 (stereo not given)?
**A.** ED30 DBP (Canis familiaris [10]): > 3 mg/kg; Max increase (Canis familiaris [11]): 87%; ED50 (Canis familiaris [3]): 0.5 mg/kg; Max increase (Canis familiaris [4]): 15%; pA50 (Cavia porcellus [1]): 4.01; Max decrease (Canis familiaris [8]): 25%; ED10 HR (Canis familiaris [12]): 1.41 mg/kg

**Q.** How did the pA50 (Cavia porcellus [1]) turn out when COc1cc([S+](C)[O-])ccc1-c1nc2cc(C)c[nH]c-2n1 (stereo not given) was run?
**A.** 3.73

**Q.** How did the pA50 (Cavia porcellus [1]) turn out when COc1cc([S+](C)[O-])ccc1-c1nc2cc(Cl)c[nH]c-2n1 (stereo not given) was run?
**A.** 3.61

**Q.** What does the source list for COc1cc([S+](C)[O-])ccc1-c1nc2c(OC)nccc2[nH]1 (stereo not given)?
**A.** ED30 DBP (Canis familiaris [10]): 0.2 mg/kg; ED50 (Canis familiaris [3]): 0.13 mg/kg; Max decrease (Canis familiaris [13]): 70%; Max increase (Canis familiaris [14]): 10%; Max increase (Canis familiaris [15]): 125%; pA50 (Cavia porcellus [1]): 3.91; ED10 HR (Canis familiaris [12]): 0.28 mg/kg

**Q.** With COc1cc([S+](C)[O-])ccc1-c1nc2c(OC)cncc2[nH]1 (stereo not given) as the compound, how does the pA50 (Cavia porcellus [1]) read?
**A.** 3

**Q.** For COc1ccc(-c2nc3cc(N)c[nH]c-3n2)c(OC)c1, which pA50 (Cavia porcellus [1]) is on record?
**A.** 4.8

**Q.** With COc1cc([S+](C)[O-])ccc1-c1nc2c(N)cncc2[nH]1 (stereo not given) as the compound, how does the pA50 (Cavia porcellus [1]) read?
**A.** 3.72

**Q.** For COc1ccc2[nH]c(-c3ccc([S+](C)[O-])cc3OC)nc2n1 (stereo not given), which pA50 (Cavia porcellus [1]) is on record?
**A.** 3

**Q.** COc1c[nH]c2nc(-c3ccc([S+](C)[O-])cc3OC)nc-2c1 (stereo not given) was tested. Which pA50 (Cavia porcellus [1]) did it give?
**A.** 3.63

**Q.** With CNc1[nH]ccc2nc(-c3ccc(OC)cc3OC)nc1-2 as the compound, how does the pA50 (Cavia porcellus [9]) read?
**A.** Weak inotropic effects

**Q.** With COc1ccc(-c2nc3c(C)nccc3[nH]2)c(OC)c1 as the compound, how does the pA50 (Cavia porcellus [16]) read?
**A.** Weak inotropic effects

**Q.** How did the pA50 (Cavia porcellus [9]) turn out when COc1cc(SC)ccc1-c1nc2c(N)cncc2[nH]1 was run?
**A.** Weak inotropic effects

**Q.** Which results are given for COc1cc([S+](C)[O-])ccc1-c1nc2cnccc2[nH]1 (stereo not given) [ISOMAZOLE]?
**A.** ED30 DBP (Canis familiaris [10]): 0.16 mg/kg; ED50 (Canis familiaris [3]): 0.05 mg/kg; Max increase (Canis familiaris [14]): 15%; Max increase (Canis familiaris [17]): 88%; Max decrease (Canis familiaris [18]): 43%; pA50 (Cavia porcellus [1]): 4.64; ED10 HR (Canis familiaris [12]): 0.056 mg/kg
